Data taken from ChEMBL document CHEMBL1221188, “Small-molecule activation of procaspase-3 to caspase-3 as a personalized anticancer strategy” (Nat Chem Biol, 2006).
Activity calls are given as the source filed them. The rule behind the calls is not given here.

Key:
[1] = molecular target: T1, Caspase-3 (Homo sapiens, UniProt P42574); test: Activation of N-terminal His6-tagged recombinant procaspase-3 expressed in Escherichia coli assessed as hydrolysis of acetyl-DEVD-p-nitroanilide after 2 hrs by SDS-PAGE
T1 sequence (P42574 whole entry): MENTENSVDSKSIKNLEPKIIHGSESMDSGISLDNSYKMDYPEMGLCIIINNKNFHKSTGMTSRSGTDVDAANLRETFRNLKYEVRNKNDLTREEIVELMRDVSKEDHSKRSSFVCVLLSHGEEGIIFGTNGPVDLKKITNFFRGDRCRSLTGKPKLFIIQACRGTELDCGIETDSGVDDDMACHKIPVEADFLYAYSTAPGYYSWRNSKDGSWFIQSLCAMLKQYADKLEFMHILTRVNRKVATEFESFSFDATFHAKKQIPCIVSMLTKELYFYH

[2] = tested on: HL-60; test: Induction of apoptosis in human HL60 cells assessed as increase in caspase-3 activity at 10 uM after 12 hrs; type: functional, cell-based
Summary of the method: (§1)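 HL-60 cells were treated with a range of drug concentrations for various times, then washed. They were lysed by sonication in ice-cold caspase assay buffer and given Ac-DEVD-pNA. Absorbance at 405 nm was read every 2 min for 2 h, and the cleavage rate came from the linear slope.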

[3] = tested on: HL-60; test: Induction of apoptosis in human HL60 cells assessed as increase in PARP1 cleavage at 100 uM after 12 hrs by fluorescence assay; type: functional, cell-based
Summary of the method: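 HL-60 cells given NAD+ with or without drug for various times, then lysed in PARP buffer with 25 mM H2O2 (60 min, 37 °C). Remaining NAD+ was measured fluorometrically after KOH/acetophenone (10 min, 4 °C) and formic acid (5 min, 110 °C). PARP activity is expressed relative to control wells.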

[4] = tested on: HL-60; test: Induction of apoptosis in human HL60 cells assessed as increase in PARP1 cleavage at 10 uM after 12 hrs by fluorescence assay; type: functional, cell-based
[5] = tested on: HL-60; test: Induction of apoptosis in human HL60 cells assessed as mitochondrial membrane depolarization at 10 uM after 12 hrs by fluorescence assay; type: functional, cell-based
Summary of the method: (§2)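 HL-60 cells exposed to drug in DMSO or DMSO alone for various times, stained with JC-9 dye for 10 min at room temperature, then analysed by flow cytometry at 525/675 nm on 50,000 cells. Depolarization was derived from the red-channel shift.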

[6] = molecular target: Caspase-3 (Homo sapiens, UniProt P42574, D179A); test: Activation of N-terminal His6-tagged recombinant procaspase-3 D179A mutant expressed in Escherichia coli assessed as hydrolysis of acetyl-DEVD-p-nitroanilide after 2 hrs by SDS-PAGE; settings: in the assay text read “by spectrophotometry” for “by SDS-PAGE”
Sequence of Caspase-3 (Homo sapiens, UniProt P42574, D179A) (P42574 176-277 D179A limits assumed, one chain of several): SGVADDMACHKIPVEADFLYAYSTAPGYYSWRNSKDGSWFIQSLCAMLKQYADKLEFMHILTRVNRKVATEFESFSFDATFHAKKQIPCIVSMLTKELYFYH
Summary of the method: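 Alanine substitution in the procaspase-3 safety-catch Asp-Asp-Asp triad (Asp179, Asp180, Asp181). The wild-type or mutant proenzyme was incubated with a range of compound concentrations for 12 h at 37 °C. Ac-DEVD-pNA was then added and absorbance at 405 nm was read every 2 min for 2 h. Activity was taken from the linear-phase slope and expressed as relative increase per mutant.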

[7] = tested on: Mus musculus; test: Toxicity in BALB/c mouse xenografted with human NCI-H226 cells assessed as effect on body weight at 100 mg/kg, po administered from day 1 to 4 and day 7 to 11 measured after 28 days; type: organism-based; design: dose 100 mg/kg, route oral; settings: in vivo, 672 h
Summary of the method: (§3)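 Male athymic nude mice received 2 × 10^6 NCI-H226 cells by tail-vein injection. Dosing was 100 mg/kg by oral gavage in 24:1 vegetable oil/DMSO once daily on days 1–4 and 7–11, against vehicle, four mice per group. Body weight was followed. At 28 d the lungs were examined, sectioned, stained and imaged for tumor burden.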

[8] = tested on: HL-60; test: Induction of apoptosis in human HL60 cells assessed as increase in caspase-3 activity at 100 uM up to 2 hrs; type: functional; summary of the method: as §1
[9] = tested on: NCI-H226; test: Antitumor activity against human NCI-H226 cells xenografted in po dosed BALB/c mouse administered SID for 21 days assessed as retardation of tumor growth measured after 1 week post last dose; type: functional, organism-based
Summary of the method: (§4)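 Male athymic BALB/c nude mice, 5 weeks old; 2 × 10^6 NCI-H226 cells injected subcutaneously into the flanks, eight mice per group, three tumors per mouse. Once tumors reached about 50 mm3 (~4 weeks), 0, 50 or 100 mg/kg was given by oral gavage in 24:1 vegetable oil/DMSO once daily for 21 d. Caliper volume (v = 0.5·a·b2) and body weight tracked; killed 1 week later.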

[10] = tested on: HL-60; test: Induction of apoptosis in human HL60 cells assessed viable cells at 5 uM after 28 hrs using annexin V-propidium iodide staining by flow cytometry; type: functional
[11] = tested on: HL-60; test: Induction of apoptosis in human HL60 cells assessed viable cells at 100 uM after 20 hrs using annexin V-propidium iodide staining by flow cytometry; type: functional
Summary of the method: (§5)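 HL-60 cells treated 20 h at 37 °C with 100 µM drug in DMSO or DMSO alone; washed, stained with annexin V–Alexa Fluor 488 (15 min, 23 °C) plus propidium iodide; flow cytometry at 525 and 675 nm, ≥50,000 cells per experiment.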

[12] = Plasma concentration in BALB/c mouse xenografted with human ACHN cells at 5 mg administered via pellet measured after 54 days of tumor implantation; type: ADME, organism-based
[13] = tested on: NCI-H226; test: Antitumor activity against human NCI-H226 cells xenografted in BALB/c mouse assessed as suppression of tumor metastasis at 100 mg/kg, po administered from day 1 to 4 and day 7 to 11 measured after 28 days; type: functional, organism-based; design: dose 100 mg/kg; summary of the method: as §3
[14] = tested on: HL-60; test: Induction of apoptosis in human HL60 cells assessed as chromatin condensation at 100 uM after 20 hrs measured by Hoechst-33258 staining; type: functional, cell-based
Summary of the method: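 HL-60 cells were treated 20 h with 100 µM drug in DMSO against a DMSO control. Cells were then fixed in ice-cold ethanol overnight at 4 °C and stained with Hoechst-33258 for 30 min at room temperature. Condensed chromatin was viewed microscopically at 400× magnification.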

[15] = tested on: HL-60; test: Induction of apoptosis in human HL60 cells assessed late apoptotic cells at 100 uM after 20 hrs using annexin V-propidium iodide staining by flow cytometry; type: functional; summary of the method: as §5
[16] = tested on: NCI-H226; test: Induction of apoptosis in human NCI-H226 cells isolated from BALB/c mouse xenograft assessed as DNA fragmentation at 100 mg/kg, po SID for 21 days measured after 1 week post last dose by TUNEL assay; type: functional, organism-based; design: dose 100 mg/kg
Summary of the method: (§6)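 Subcutaneous NCI-H226 tumors from nude mice dosed orally (50 or 100 mg/kg daily for 21 d in 24:1 vegetable oil/DMSO) were resected at end of study, sectioned and scored by TUNEL staining.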

[17] = tested on: HL-60; test: Induction of apoptosis in human HL60 cells assessed non-viable necrotic cells at 5 uM after 28 hrs using annexin V-propidium iodide staining by flow cytometry; type: functional
[18] = tested on: HL-60; test: Inhibition of apoptosis in human HL60 cells at 100 uM after 24 hrs using annexin V-propidium iodide staining by flow cytometry in presence of pan-caspase inhibitor Z-VAD-FMK; type: functional, cell-based
[19] = tested on: HL-60; test: Induction of apoptosis in human HL60 cells assessed early apoptotic cells at 100 uM after 20 hrs using annexin V-propidium iodide staining by flow cytometry; type: functional; summary of the method: as §5
[20] = tested on: NCI-H226; test: Induction of apoptosis in human NCI-H226 cells isolated from BALB/c mouse xenograft assessed as DNA fragmentation at 50 mg/kg, po SID for 21 days measured after 1 week post last dose by TUNEL assay; type: functional, organism-based; design: dose 50 mg/kg; summary of the method: as §6
[21] = tested on: HL-60; test: Induction of apoptosis in human HL60 cells assessed early apoptotic cells at 5 uM after 28 hrs using annexin V-propidium iodide staining by flow cytometry; type: functional
[22] = Cytotoxicity against human colon cells after 24 hrs by MTS/PMS assay; type: cell-based; settings: Colon cell
[23] = tested on: HL-60; test: Induction of apoptosis in human HL60 cells assessed as increase in caspase-3 activity at 100 uM after 12 hrs; type: functional, cell-based; summary of the method: as §1
[24] = tested on: NCI-H226; test: Antitumor activity against human NCI-H226 cells isolated from BALB/c mouse xenograft assessed as decrease in metastatic tumor burden at 100 mg/kg, po administered from day 1 to 4 and day 7 to 11 measured after 28 days by imaging assay; type: functional, organism-based; design: dose 100 mg/kg; summary of the method: as §3
[25] = tested on: ACHN; test: Antitumor activity against human ACHN cells xenografted in BALB/c mouse assessed as tumor growth at 5 mg administered via pellet measured after 54 days of tumor implantation
Summary of the method: (§7)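 Ovariectomized female athymic BALB/c nu/nu mice; ACHN cells in Matrigel injected subcutaneously into four flanks. After 4 weeks (mean tumor area 34.3 mm2), 20-mg cholesterol pellets with 0, 1 or 5 mg drug implanted subcutaneously; six mice per group. Tumor volume v = 0.5·a·b2 measured weekly. Food intake over two consecutive 24-h periods at study end (8 weeks post-implant).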

[26] = tested on: Mus musculus; test: Toxicity in BALB/c mouse xenografted with human ACHN cells assessed as effect on food intake at 5 mg administered via pellet measured after 54 days of tumor implantation; type: organism-based; settings: in vivo, other, 1296 h; summary of the method: as §7
[27] = tested on: HL-60; test: Induction of apoptosis in human HL60 cells assessed as mitochondrial membrane depolarization at 100 uM after 12 hrs by fluorescence assay; type: functional, cell-based; summary of the method: as §2
[28] = tested on: Mus musculus; test: Toxicity in BALB/c mouse xenografted with human NCI-H226 cells assessed as effect on body weight at 50 to 100 mg/kg, po SID for 21 days measured after 1 week post last dose; type: organism-based; design: dose 50-100 mg/kg, route oral; settings: in vivo, 168 h; summary of the method: as §4
[29] = Cytotoxicity against human colon cancer cells after 24 hrs by MTS/PMS assay; type: functional, cell-based; settings: Cancer cell lines
[30] = tested on: HL-60; test: Induction of apoptosis in human HL60 cells assessed late apoptotic cells at 5 uM after 28 hrs using annexin V-propidium iodide staining by flow cytometry; type: functional
[31] = tested on: HL-60; test: Induction of apoptosis in human HL60 cells assessed non-viable necrotic cells at 100 uM after 20 hrs using annexin V-propidium iodide staining by flow cytometry; type: functional; summary of the method: as §5

## c1ccc(CN2CCNCC2)cc1
[1]
  EC50: > 50 µM

## CN1CCN(CC(=O)N/N=C/c2ccccc2O)CC1
[1]
  EC50: > 50 µM

## C/C=N/NC(=O)CN1CCN(Cc2ccccc2)CC1
[1]
  EC50: > 50 µM

## NNC(=O)CN1CCN(Cc2ccccc2)CC1
[1]
  EC50: > 50 µM

## CCOC(=O)CN1CCN(Cc2ccccc2)CC1
[1]
  EC50: > 50 µM

## c1ccc(CN2CCN(Cc3ccccc3)CC2)cc1
[1]
  EC50: > 50 µM

## O=C(CN1CCN(Cc2ccccc2)CC1)N/N=C/c1ccccc1
[1]
  EC50: > 50 µM

## COc1cc([C@@H]2c3cc4c(cc3[C@@H](O[C@@H]3O[C@@H]5CO[C@@H](C)O[C@H]5[C@H](O)[C@H]3O)[C@H]3COC(=O)[C@H]23)OCO4)cc(OC)c1O
[2]
  Activity: Active
[3]
  Activity: Active
[4]
  Activity: Active
[5]
  Activity: Active

## CCOC(=O)CN1CCNCC1 [ETHYL PIPERAZINOACETATE]
[1]
  EC50: > 50 µM

## C=CCc1cccc(/C=N/NC(=O)CN2CCN(Cc3ccccc3)CC2)c1O [PAC-1]
[6]
  EC50: 131 µM
[7]
  Activity: Non-toxic
[8]
  Activity: 50%
[9]
  inhibition: Dose-dependent effect
[10]
  Activity: 10.26%
[11]
  Activity: 9.8%
[3]
  Activity: Active
[12]
  concentration at 1296 h: 4.4 nM
[13]
  Activity: Active
[14]
  Activity: Active
[15]
  Activity: 9.6%
[16]
  Activity: Active
[17]
  Activity: 0.26%
[18]
  Activity: inactive
[4]
  Activity: Active
[19]
  Activity: 80.2%
[20]
  Activity: Active
[21]
  Activity: 80.75%
[22]
  IC50: 5.02 µM
[23]
  Activity: Active
[24]
  Activity: Active
[25]
  Activity: Active
  inhibition: Active
[26]
  Activity: Non-toxic
[27]
  Activity: inactive
[28]
  Activity: Non-toxic
[29]
  IC50: 3 nM
[30]
  Activity: 8.73%
[31]
  Activity: 0.4%
